From ChEMBL document CHEMBL4184223 (Bioorg Med Chem Lett, 2018)
Active and inactive are the calls of the source. The calls are words filed in the database; no cut-off is given here.

Columns and labels:
BV-2 (Mus musculus) [1] = assay: Antiinflammatory activity in mouse BV-2 cells assessed as inhibition of LPS-induced TNF-alpha production at 10 nM pre-incubated for 1 hr before LPS stimulation for 23 hrs by ELISA method
[2] = Toxicity in CD1 mouse primary cortical neurons assessed as effect on cell viability at 100 nM incubated for 24 hrs by CCK8 assay; assay type: cell-based, Cortical neurone; conditions: read-out: Activity
In short: (§1)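 Primary cortical neuron cultures were exposed to compound alone at the stated concentration. Viability was measured by CCK8 and expressed as the percentage reduction in viable cells.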

[3] = Toxicity in CD1 mouse primary cortical neurons assessed as effect on cell viability at 50 nM incubated for 24 hrs by CCK8 assay; assay type: cell-based, Cortical neurone; conditions: read-out: Activity
In short: as §1

BV-2 (Mus musculus) [4] = assay: Antiinflammatory activity in mouse BV-2 cells assessed as inhibition of LPS-induced TNF-alpha production pre-incubated for 1 hr before LPS stimulation for 23 hrs by ELISA method
Cortical neurone [5] = assay: Neuroprotective activity against amyloid beta (1 to 42) peptide-induced cytotoxicty in CD1 mouse primary cortical neurons assessed as increase in cell viability at 0.01 nM pre-incubated for 1 hr before amyloid beta (1 to 42) addition and measured after 24 hrs by CCK8 assay; assay type: functional
[6] = Toxicity in CD1 mouse primary cortical neurons assessed as effect on cell viability at 25 nM incubated for 24 hrs by CCK8 assay; assay type: cell-based, Cortical neurone; conditions: read-out: Activity
In short: as §1

Cortical neurone [7] = assay: Toxicity in CD1 mouse primary cortical neurons assessed as effect on cell viability at =< 10 nM incubated for 24 hrs by CCK8 assay; assay type: cell-based
In short: (§2)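 Primary cortical neuron cultures were given compound alone across a concentration range, without Aβ. Cell viability was measured by CCK8 and expressed as percent reduction in viable cells. Data are mean ± SD of three independent experiments.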

Cortical neurone [8] = assay: Neuroprotective activity against amyloid beta (1 to 42) peptide-induced cytotoxicty in CD1 mouse primary cortical neurons assessed as increase in cell viability at 0.01 to 1 nM pre-incubated for 1 hr before amyloid beta (1 to 42) addition and measured after 24 hrs by CCK8 assay; assay type: functional
[9] = Toxicity in African green monkey CV1 cells assessed as effect on cell viability incubated for 24 hrs by CCK8 assay
[10] = Stability in neurobasal cell culture medium supplemented with B-27 and N2 assessed as compound hydrolysis by LC-HR MS method; assay type: physicochemical; conditions: read-out: Drug degradation
In short: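 Compound was incubated in neurobasal culture medium containing B-27 and N2 at 37 °C for 24 h, with no enzyme present. The remaining compound concentration was then quantified by LC-HRMS.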

Cortical neurone [11] = assay: Neuroprotective activity against amyloid beta (1 to 42) peptide-induced cytotoxicty in CD1 mouse primary cortical neurons assessed as increase in cell viability at 100 to 1000 nM pre-incubated for 1 hr before amyloid beta (1 to 42) addition and measured after 24 hrs by CCK8 assay; assay type: functional, cell-based
Cortical neurone [12] = assay: Toxicity in CD1 mouse primary cortical neurons assessed as effect on cell viability at 1000 nM incubated for 24 hrs by CCK8 assay; assay type: cell-based; conditions: 1 µM
In short: as §2

BV-2 (Mus musculus) [13] = assay: Antiinflammatory activity in mouse BV-2 cells assessed as inhibition of LPS-induced TNF-alpha production at 20 nM pre-incubated for 1 hr before LPS stimulation for 23 hrs by ELISA method
Cortical neurone [14] = assay: Toxicity in CD1 mouse primary cortical neurons assessed as effect on cell viability at 0.01 to 1 uM incubated for 24 hrs by CCK8 assay; assay type: cell-based
In short: as §2

Cortical neurone [15] = assay: Neuroprotective activity against amyloid beta (1 to 42) peptide-induced cytotoxicty in CD1 mouse primary cortical neurons assessed as increase in cell viability at 1 to 10 nM pre-incubated for 1 hr before amyloid beta (1 to 42) addition and measured after 24 hrs by CCK8 assay; assay type: functional, cell-based
Cortical neurone [16] = assay: Neuroprotective activity against amyloid beta (1 to 42) peptide-induced cytotoxicty in CD1 mouse primary cortical neurons assessed as increase in cell viability at 0.1 to 10 uM pre-incubated for 1 hr before amyloid beta (1 to 42) addition and measured after 24 hrs by CCK8 assay; assay type: functional, cell-based
BV-2 (Mus musculus) [17] = assay: Antiinflammatory activity in mouse BV-2 cells assessed as inhibition of LPS-induced TNF-alpha production at 10 to 1000 nM pre-incubated for 1 hr before LPS stimulation for 23 hrs by ELISA method

For CC(C)[C@]12O[C@H]1[C@@H]1O[C@]13[C@]1(O[C@H]1C[C@H]1C4=C(CC[C@@]13C)C(=O)OC4)[C@@H]2OC(=O)NC12CC3CC(C)(CC(C)(C3)C1)C2, the inhibition at 0.01 µM (BV-2 (Mus musculus) [1]) was 100%, the viability at 24 h, 0.1 µM [2] was 73.5% and the viability at 24 h, 0.05 µM [3] was 32.8%. For the same compound, the Activity (BV-2 (Mus musculus) [4]) was “Dose-dependent effect”, the Activity (Cortical neurone [5]) was 100% and the viability at 24 h, 0.025 µM [6] was 7.7%. For the same compound, the Activity (Cortical neurone [7]) was “Non-Toxic”, the Activity (Cortical neurone [8]) was “Dose-dependent effect” and the Activity [9] was “Non-Toxic”. The degraded [10] was 13%.

In the case of CC(C)[C@]12O[C@H]1[C@@H]1O[C@]13[C@]1(O[C@H]1C[C@H]1C4=C(CC[C@@]13C)C(=O)OC4)[C@@H]2OC(=O)NC(C)(C)C, the Activity (Cortical neurone [11]) is reported as “inactive” and the Activity (Cortical neurone [12]) is reported as “Toxic”.

With CC(C)[C@]12O[C@H]1[C@@H]1O[C@]13[C@]1(O[C@H]1C[C@H]1C4=C(CC[C@@]13C)C(=O)OC4)[C@@H]2O [TRIPTOLIDE] the viability at 24 h, 0.1 µM [2] was 76.5%, the viability at 24 h, 0.05 µM [3] was 62.8% and the Activity (BV-2 (Mus musculus) [4]) was “Dose-dependent effect”. The Activity (Cortical neurone [5]) was 100%, the viability at 24 h, 0.025 µM [6] was 27.2% and the Activity (Cortical neurone [8]) was 100%. It also gave a degraded [10] of 13%.

With CC(C)[C@]12O[C@H]1[C@@H]1O[C@]13[C@]1(O[C@H]1C[C@H]1C4=C(CC[C@@]13C)C(=O)OC4)[C@H]2F the Activity (BV-2 (Mus musculus) [4]) was “Dose-dependent effect”, the inhibition at 0.02 µM (BV-2 (Mus musculus) [13]) was 100% and the Activity (Cortical neurone [8]) was “inactive”. For the same compound, the Activity [9] was “Non-Toxic”.

For CC(C)[C@]12O[C@H]1[C@@H]1O[C@@]13[C@@]1(C)CCC4=C(COC4=O)[C@@H]1CC[C@@]3(O)[C@@H]2O, the Activity [9] was “Non-Toxic”, the Activity (Cortical neurone [14]) was “Non-Toxic” and the Activity (Cortical neurone [15]) was “Active”.

For CC(C)[C@]1(O)[C@H](O)[C@@H]2O[C@]23[C@]2(O[C@H]2C[C@H]2C4=C(CC[C@@]23C)C(=O)OC4)[C@@H]1O, the Activity (Cortical neurone [16]) was “Active” and the Activity (Cortical neurone [14]) was “Non-Toxic”.

With CC(C)[C@]12O[C@H]1[C@@H]1O[C@@]13[C@@]1(C)CCC4=C(COC4=O)[C@@H]1C[C@@H]1O[C@@]13C2=O [TRIPTONIDE] the inhibition at 0.02 µM (BV-2 (Mus musculus) [13]) was 100%, the Activity (Cortical neurone [16]) was “inactive” and the Activity [9] was “Non-Toxic”.

With CC(C)[C@]1(O)[C@H](F)[C@@H]2O[C@]23[C@]2(O[C@H]2C[C@H]2C4=C(CC[C@@]23C)C(=O)OC4)[C@@H]1O the Activity (Cortical neurone [16]) was “Active” and the Activity (Cortical neurone [14]) was “Non-Toxic”.

For CC(C)C1=C[C@@H]2O[C@@]23[C@@]2(C)CCC4=C(COC4=O)[C@@H]2C[C@@H]2O[C@@]23C1=O, the Activity (BV-2 (Mus musculus) [4]) was “Dose-dependent effect”, the Activity (BV-2 (Mus musculus) [17]) was “inactive” and the Activity [9] was “Non-Toxic”. The Activity (Cortical neurone [14]) was “Non-Toxic” and the Activity (Cortical neurone [15]) was “Active”.
